Measurements taken from ChEMBL document CHEMBL1125034, “Design and synthesis of 4H-3,1-benzoxazin-4-ones as potent alternate substrate inhibitors of human leukocyte elastase” (J Med Chem, 1990).

What was measured:
[1] = Alkaline hydrolysis rate of the compound; type: ADME
In short: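 Alkaline hydrolysis rate constants measured at several pH values at 25 °C. Loss of the long-wavelength UV chromophore (λmax typically 300-345 nm) was followed by spectrophotometer.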

Neutrophil elastase = molecular target: T1, Neutrophil elastase (Homo sapiens, UniProt P08246); assay: Inhibition of human leukocyte elastase
T1 sequence (P08246 whole entry): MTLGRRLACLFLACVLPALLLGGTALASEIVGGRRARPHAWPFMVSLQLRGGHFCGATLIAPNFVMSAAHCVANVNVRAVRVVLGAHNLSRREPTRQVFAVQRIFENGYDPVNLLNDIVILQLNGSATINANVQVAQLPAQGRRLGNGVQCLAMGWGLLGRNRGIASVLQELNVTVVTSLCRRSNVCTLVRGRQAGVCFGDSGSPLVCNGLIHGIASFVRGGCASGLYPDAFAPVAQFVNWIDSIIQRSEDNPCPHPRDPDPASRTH

[2] = Partition coefficient (logD7.4); type: physicochemical; conditions: octanol/water, pH 7.4

SMILES	Log kOH- [1]	Ki (Neutrophil elastase)	logD [2]
CCc1cccc2nc(NC(C)C)oc(=O)c12	0.31		
CCCOc1cc(CC)c2c(=O)oc(NC(C)C)nc2c1		21.4 nM	
COC(=O)[C@H](CC(C)C)Nc1nc2cccc(C)c2c(=O)o1	0.59	251 nM	3.7
Cc1ccc2nc(C(F)(F)F)oc(=O)c2c1	3.23	513 nM	
CC(C)COC(=O)N(C)c1nc2ccccc2c(=O)o1	2.21	2.69 nM	
COc1cc2nc(C)oc(=O)c2cc1OC	0.53	832000 nM	
CCN(CC)c1nc2ccccc2c(=O)o1		372 nM	
CCOc1nc2cc(N)ccc2c(=O)o1	0.2	5.75 nM	
Cc1ccc2nc(C)oc(=O)c2c1	1.36	34700 nM	1.8
CCc1ccc2c(=O)oc(NC(C)C)nc2c1	0.69	182 nM	3.2
COc1cccc2nc(C(F)(F)F)oc(=O)c12	3.54	417 nM	
Cc1cccc2c(=O)oc(NCc3ccccc3)nc12	0.92	2000 nM	
Cc1ccccc1CNc1nc2ccccc2c(=O)o1	1.01	2820 nM	
COc1cc2nc(OCc3ccccc3)oc(=O)c2cc1OC	0.97	933 nM	
Cc1cccc2nc(N)oc(=O)c12	-0.05		
NC(=O)C1CCCN1c1nc2ccccc2c(=O)o1 (configuration not stated)	1.21	178 nM	0.4
CCSc1nc2cc3ccccc3cc2c(=O)o1	2.54	72.4 nM	
CCN(CC)c1ccc2c(=O)oc(NC(C)C)nc2c1	-0.99	5500 nM	
CCc1cccc2nc(N)oc(=O)c12	-0.08		
Cc1ccc(C)c2c(=O)oc(NC(C)C)nc12	0.2	6.61 nM	
COc1cccc2nc(Nc3ccccc3)oc(=O)c12	0.41	158000 nM	3.1
CCSc1nc2ccc(N(C)C)cc2c(=O)o1	1.76	339 nM	

SMILES	Log kOH- [1]	Ki (Neutrophil elastase)	logD [2]
Cc1ccc2c(=O)oc(NC(C)C)nc2c1C	0.46	708 nM	3.8
O=c1oc(-c2ccco2)nc2ccccc12	1.94	1780 nM	
CCc1cccc2nc(N(C(C)C)C(C)C)oc(=O)c12		70.8 nM	
CC(C)[C@H](NC(=O)C1CCCN1c1nc2ccccc2c(=O)o1)C(N)=O (some centres not stated)		468 nM	
CCOc1nc2cc(N)cc(CC)c2c(=O)o1	-0.54	10 nM	2.7
Cc1nc2ccccc2c(=O)o1	1.69	4790 nM	1.3
CCSc1nc2ccc(C)cc2c(=O)o1	1.95	170 nM	
O=c1oc(SCc2ccccc2)nc2cc3ccccc3cc12		257 nM	
CCCCNc1nc2cccc(C)c2c(=O)o1	0.41		
CCCc1nc2ccccc2c(=O)o1		2880 nM	
O=c1oc(N2CCCC2)nc2ccccc12	0.97	1910 nM	
O=c1oc(C(F)(F)F)nc2ccccc12	3.52	170 nM	1.9
Cc1cccc2nc(NCCC(C)C)oc(=O)c12		1550 nM	
CCOC(=O)CNc1nc2ccccc2c(=O)o1	1.4	64600 nM	
Cc1cccc2nc(NCC(C)(C)C)oc(=O)c12		240 nM	
COC(=O)[C@H](CC(C)C)NC(=O)[C@H](CC(C)C)Nc1nc2cc(C)cc(C)c2c(=O)o1		39.8 nM	
CC(=O)Nc1ccc2c(=O)oc(NC(C)C)nc2c1	0.92	148 nM	1.2
O=c1oc(CBr)nc2ccccc12	2.06	955 nM	
O=c1oc(SCc2ccccc2)nc2ccccc12	2.33	39.8 nM	3.6
COc1cc2nc(SC/C=C/c3ccccc3)oc(=O)c2cc1OC		6920 nM	
COC(=O)[C@H](CC(C)C)Nc1nc2cc(C)cc(C)c2c(=O)o1	-0.18	1260 nM	4
COc1cccc2nc(C)oc(=O)c12	0.83	14500 nM	

SMILES	Log kOH- [1]	Ki (Neutrophil elastase)	logD [2]
CCSc1nc2cc(CC)ccc2c(=O)o1	1.66	20.9 nM	
O=c1oc(C(F)(F)C(F)(F)C(F)(F)F)nc2ccccc12	3.27	91.2 nM	
O=c1oc(N2CCOCC2)nc2ccccc12	1.5	708 nM	
COC(=O)[C@@H](NC(=O)[C@H](C)Nc1nc2ccccc2c(=O)o1)C(C)C		182 nM	
CCCCCCNc1nc2ccccc2c(=O)o1	0.96		3.8
COc1cc2nc(SCc3c[nH]c4ccccc34)oc(=O)c2cc1OC		12900 nM	
CCc1cc(OC)cc2nc(NC(C)C)oc(=O)c12	-0.6	11 nM	
Cc1cccc2nc(N(C(C)C)C(C)C)oc(=O)c12		398 nM	
CCOc1nc2cccc(CC)c2c(=O)o1	1.17	0.0427 nM	
COC(=O)[C@@H](CC(C)C)NC(=O)[C@@H](CC(C)C)Nc1nc2cc(C)cc(C)c2c(=O)o1		102 nM	
CCC(C)Nc1nc2ccccc2c(=O)o1 (configuration not stated)	0.92	43.7 nM	
CCOc1nc2ccccc2c(=O)o1	1.91	6.46 nM	
CCc1cc(N(C)C)cc2nc(NC(C)C)oc(=O)c12	-1.88	110 nM	
CCSc1nc2cccc(CC)c2c(=O)o1	1.37		
CCOc1nc2cccc(CBr)c2c(=O)o1	1.93	0.0676 nM	
C[C@H](NC(=O)[C@@H]1CCCN1c1nc2ccccc2c(=O)o1)C(N)=O		234 nM	
CCCCN(CCCC)c1nc2cccc(C)c2c(=O)o1		363 nM	
COc1nc2cccc(C)c2c(=O)o1		10 nM	
CCOC(=O)Nc1ccc2c(=O)oc(OCC)nc2c1	1.46	17.8 nM	
CCc1cccc2nc(N[C@@H](CC(C)C)C(=O)OC)oc(=O)c12	0.48	12 nM	
O=c1oc(C(F)(F)C(F)(F)F)nc2ccccc12		110 nM	
O=c1oc(OCc2ccccc2)nc2ccccc12	1.99	56.2 nM	

SMILES	Log kOH- [1]	Ki (Neutrophil elastase)	logD [2]
Nc1cccc(CNc2nc3ccccc3c(=O)o2)c1	1.18	1580 nM	
CCOc1nc2cccc(C(C)C)c2c(=O)o1	0.96	0.0708 nM	
CC(C)(C)c1nc2ccccc2c(=O)o1	1.38	8910 nM	
CCCCN(CCCC)c1nc2cccc(CC)c2c(=O)o1		178 nM	
O=c1oc(N2CCCCC2)nc2ccccc12		646 nM	3
CCOc1nc2c(C)ccc(C)c2c(=O)o1		0.0955 nM	
Cc1cccc2c(=O)oc(SCc3ccccc3)nc12		110 nM	
CC(C)Nc1nc2cc(N)ccc2c(=O)o1	-0.46	776 nM	
CCOc1nc2cc(OC)cc(C)c2c(=O)o1		0.398 nM	
CC(C)COc1nc2ccccc2c(=O)o1	1.83	11.5 nM	
CN(C)c1ccc(CNc2nc3ccccc3c(=O)o2)cc1	1.81	2000 nM	
CCCCNc1nc2c(C)cccc2c(=O)o1	0.86	407 nM	
CCOC(=O)C(Cc1ccccc1)Nc1nc2ccccc2c(=O)o1 (configuration not stated)		1200 nM	
CCCCCCCCNc1nc2ccccc2c(=O)o1	0.03	31600 nM	
CCOC(=O)CSc1nc2ccccc2c(=O)o1	2.93	72.4 nM	
CC(C)Sc1nc2ccccc2c(=O)o1		7.76 nM	
Cc1cccc2nc(Nc3ccccc3)oc(=O)c12		110 nM	
CCOc1nc2cccc(C)c2c(=O)o1	1.31	0.115 nM	
Cc1cccc2nc(CBr)oc(=O)c12	1.58	151 nM	
Nc1nc2ccccc2c(=O)o1	0.53		
Cc1cccc2ncoc(=O)c12	1.38	219 nM	
C[C@H](N)C(=O)c1nc2ccccc2c(=O)o1	1.76	759 nM	

SMILES	Log kOH- [1]	Ki (Neutrophil elastase)	logD [2]
Cc1nc2cccc(C)c2c(=O)o1	0.85	1000 nM	
CCCNc1nc2ccccc2c(=O)o1			2.4
Cc1cccc2nc(NC3CCCC3)oc(=O)c12		200 nM	
CNc1nc2c(C)cccc2c(=O)o1		97700 nM	
CCC(C)(C)Nc1nc2ccccc2c(=O)o1		155 nM	
CCCCN(C(C)=O)c1nc2ccccc2c(=O)o1	2.48	10 nM	
CNc1nc2ccccc2c(=O)o1	1.38		1.7
CCNc1nc2ccccc2c(=O)o1		52.5 nM	
CCN(CC)c1nc2c(C)ccc(C)c2c(=O)o1		105 nM	
CCCCCNc1nc2cccc(C)c2c(=O)o1		3390 nM	
CCCCNc1nc2ccccc2c(=O)o1	1.09		3.1
CC(=O)N(C)c1nc2ccccc2c(=O)o1	2.57	5.75 nM	
Cc1cccc2nc(NC(C)C)oc(=O)c12	0.41		3
CCc1cccc2nc(C)oc(=O)c12	0.73	120 nM	
O=c1oc(-c2cccc([N+](=O)[O-])c2)nc2ccccc12	1.82	4370 nM	
CSc1nc2ccccc2c(=O)o1	2.16	20.9 nM	
Cc1cccc2c(=O)oc(NC(C)C)nc12	0.69	589 nM	
O=c1oc(Cc2ccccc2)nc2ccccc12		3630 nM	
CCNc1ccc2c(=O)oc(NC(C)C)nc2c1		692 nM	2.4
